Activity calls are given as the source filed them. No cut-off for these calls is given here.
Experiments:
[1] = Drug uptake in Lewis rat spleen at 10 mg/kg, po bid after 24 hrs by LC/MS/MS analysis; assay type: ADME, organism-based; conditions: read-out: Drug uptake
[2] = target: T1, Signal peptide peptidase-like 2A (Homo sapiens, UniProt Q8TCT8); assay: Inhibition of human SPPL2a expressed in HEK293 cells using GAL4-VP16 fusedTNFalpha (1 to 76)-NTF as substrate after 24 hrs by Bright-Glo luciferase reporter gene assay; assay type: cell-based
T1 sequence (Q8TCT8 whole entry): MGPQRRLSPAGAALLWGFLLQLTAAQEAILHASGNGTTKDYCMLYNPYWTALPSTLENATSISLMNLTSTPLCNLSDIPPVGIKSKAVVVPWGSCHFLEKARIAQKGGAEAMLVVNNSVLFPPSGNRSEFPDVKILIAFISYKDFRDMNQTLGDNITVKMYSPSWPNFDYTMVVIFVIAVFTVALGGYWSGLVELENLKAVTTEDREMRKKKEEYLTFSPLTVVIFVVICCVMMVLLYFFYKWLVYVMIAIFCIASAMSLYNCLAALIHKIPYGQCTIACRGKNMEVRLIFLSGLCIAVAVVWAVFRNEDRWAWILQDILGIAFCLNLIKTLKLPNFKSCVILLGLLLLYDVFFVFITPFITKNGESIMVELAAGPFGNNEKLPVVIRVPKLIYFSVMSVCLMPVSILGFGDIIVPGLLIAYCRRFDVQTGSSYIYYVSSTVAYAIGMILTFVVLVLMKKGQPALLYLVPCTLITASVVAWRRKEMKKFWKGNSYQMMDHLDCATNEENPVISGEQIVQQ
How it was run: (§1)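 HEK293 cells transiently transfected with human SPPL2a, VP16-TNFα(aa1-76)-NTF substrate and Gal4-luciferase reporter (SPPL2a), or human Notch1-VP16-Gal4 plus Gal4-luciferase reporter relying on endogenous γ-secretase.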

[3] = Octanol-buffer partition coefficient, log P of the compound by LC/MS/MS based shake flask method; assay type: physicochemical
[4] = Total concentration in Lewis rat blood at 10 mg/kg, po bid after 24 hrs by LC/MS/MS analysis; assay type: ADME, organism-based; conditions: read-out: Drug uptake
Mus musculus [5] = assay: Dose normalized AUC in po dosed Balb/c mouse by LC/MS/MS analysis; assay type: ADME, organism-based; conditions: in vivo
Plasma = assay: Cmin in mouse plasma at 10 mg/kg, po bid administered at 8 and 16 hrs dosing interval between first and second dose respectively for 11 days measured predose on day 12 by LC/MS/MS analysis; assay type: ADME, organism-based; conditions: in vivo, read-out: Cmin
How it was run: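 Mice gavaged bid in 0.5% MC:0.5% Tween or PEG:D5W 3:1; trough sample taken before the morning dose; 50 μL retro-orbital blood into LiHep tubes, kept on ice, plasma separated at 2823g for 5 min, stored at −20 °C until analysis.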

[6] = Total plasma concentration in mouse at 30 mg/kg administered via oral gavage measured after 16 hrs post dose by LC/MS/MS analysis; assay type: ADME, organism-based
How it was run: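 Mice dosed by oral gavage in 0.5% MC:0.5% Tween or PEG:D5W 3:1. 50 μL blood taken retro-orbitally into LiHep tubes; in chronically dosed animals the trough sample came before the morning dose. Kept on ice, plasma separated by centrifugation at 2823g, 5 min, stored at −20 °C until analysis.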

[7] = Drug uptake in Lewis rat spleen at 1 mg/kg, po bid after 24 hrs by LC/MS/MS analysis; assay type: ADME, organism-based; conditions: read-out: Drug uptake
[8] = target: T2, Signal peptide peptidase-like 2A (Mus musculus, UniProt Q9JJF9); assay: Inhibition of mouse SPPL2a in A20 cells assessed as CD74/p8 accumulation by flow cytometry; assay type: cell-based
T2 sequence (Q9JJF9 whole entry): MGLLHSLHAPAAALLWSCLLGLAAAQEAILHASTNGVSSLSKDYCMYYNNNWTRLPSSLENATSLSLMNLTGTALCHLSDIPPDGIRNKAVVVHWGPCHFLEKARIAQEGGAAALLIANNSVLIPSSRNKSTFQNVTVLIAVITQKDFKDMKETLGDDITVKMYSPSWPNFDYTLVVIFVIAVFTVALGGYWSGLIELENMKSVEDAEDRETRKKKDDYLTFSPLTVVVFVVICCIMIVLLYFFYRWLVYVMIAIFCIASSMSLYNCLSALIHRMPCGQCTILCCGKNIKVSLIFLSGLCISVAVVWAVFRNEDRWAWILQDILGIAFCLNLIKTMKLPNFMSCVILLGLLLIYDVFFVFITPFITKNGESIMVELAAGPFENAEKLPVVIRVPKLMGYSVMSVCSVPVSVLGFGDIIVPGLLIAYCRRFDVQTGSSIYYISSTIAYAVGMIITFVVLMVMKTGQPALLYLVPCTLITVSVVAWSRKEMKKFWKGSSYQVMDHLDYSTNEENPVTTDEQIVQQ

[9] = Oral bioavailability in Balb/c mouse by LC/MS/MS analysis; assay type: ADME, organism-based; conditions: in vivo
[10] = Inhibition of human SPP expressed in human U2OS cells using EGFP-labeled EnvSigSeq-SEAP as substrate after 24 hrs by Hoechst staining based high content imaging assay; assay type: cell-based
How it was run: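 Stable U-2 OS lines expressing human SPPL2a, SPPL2b or SPP constitutively (mouse SPPL2a line analogous, mouse TNFα(aa1-77)-NTF-EGFP-NLS) with doxycycline-inducible EGFP substrate. 3000 cells/well, 3−4 h, then 11-point inhibitor 100 μM to 1 nM, 0.9% DMSO, 5 μg/mL doxycycline, 24 h 37 °C. PFA fixed, Hoechst nuclei; nuclear minus cytoplasmic EGFP intensity; inhibition vs 0.5 μM reference and DMSO; IC50 by nonlinear regression.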

[11] = Clearance in Balb/c mouse at 5 mg/kg, iv by LC/MS/MS analysis; assay type: ADME, organism-based; conditions: in vivo
[12] = Inhibition of human gamma-secretase expressed in HEK293 cells using Notch1-VP16-Gal4 as substrate after 24 hrs by Bright-Glo luciferase reporter gene assay; assay type: cell-based; conditions: HEK293, 24 h; how it was run: as §1
Mus musculus [13] = assay: Immunomodulatory activity in mouse assessed as reduction in plasmacytoid dendritic cells in splenocyte at 3 to 30 mg/kg administered via oral gavage bid at 8 and 16 hrs dosing interval between first and second dose respectively for 11 days measured 16 hrs post last dose on day 12 by B220 staining based flow cytometry; assay type: functional, organism-based
How it was run: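 Mice gavaged with compound in 0.5% MC:0.5% Tween or PEG:D5W 3:1. Spleens dissociated in GentleMACS, filtered at 40 μm, ACK red-cell lysis, counted; 1 × 10^6 splenocytes stained 30 min on ice in HBSS/2% FBS/5 mM EDTA with antimouse panels for B-cell subsets (B220, CD21, CD23, IgM, IgD) or dendritic cells (PDCA1, CD11c, MHCII, lineage markers); analyzed on Fortessa flow cytometer.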

Mus musculus [14] = assay: Immunomodulatory activity in mouse assessed as reduction in myloid dendritic cells in splenocyte administered via oral gavage bid at 8 and 16 hrs dosing interval between first and second dose respectively for 11 days measured 16 hrs post last dose on day 12 by B220 staining based flow cytometry; assay type: functional, cell-based
[15] = Drug uptake in Lewis rat spleen at 30 mg/kg, po bid after 24 hrs by LC/MS/MS analysis; assay type: ADME, organism-based; conditions: read-out: Drug uptake
[16] = Stability in mouse liver microsomes at […] preincubated for 3 mins followed by NADPH addition measured after 1 hr in presence of GSH and [13C2-15N-glycine]-GSH by HPLC/MS method; assay type: ADME, microsome; conditions: read-out: Stability
[17] = Volume of distribution at steady state in Balb/c mouse at 5 mg/kg, iv by LC/MS/MS analysis; assay type: ADME, organism-based; conditions: in vivo, read-out: Vdss

Row | concentration at 24 h [1] [nM] | IC50 [2] [nM] | logP [3] | concentration at 24 h [4] [nM] | AUC/dose (Mus musculus [5]) [nM·h] | concentration (Plasma) [nM] | concentration at 16 h [6] [nM] | concentration at 24 h [7] [nM] | IC50 [8] [nM] | bioavailability [9] [%] | IC50 [10] [µM] | clearance [11] [mL/min/kg] | IC50 [12] [µM] | concentration at 24 h [15] [µM] | remaining at 1 h [16] [%] | Vd [17] [L/kg] | Compound | Activity (Mus musculus [13]) | Activity (Mus musculus [14])
1 | 2400 | 77 | 2.3 | 1390 | 6071 | 66 | 136 | 330 | 137 | 94 | 3.73 | 5 | 6.1 | 4.45 |  |  | Cc1ncc(F)cc1NC(=O)C[C@H](C(=O)N[C@@H]1C(=O)N2CC3(CC3)CN2C(=O)c2ccccc21)C1CC1 | inactive | Dose-dependent effect
2 |  | 35 |  |  | 908 |  |  |  | 370 | 100 |  | 46 | 1.86 |  | 92 | 1.2 | Cc1ccccc1NC(=O)C[C@@H](C)C(=O)N[C@@H]1C(=O)N2CCCN2Cc2ccccc21 |  | 
